SENP1 inh – SENP1 (human) catalytic domain inhibition | hit rate 0.21% among 360,000 | inhibition, % at 10 µM | recombinant SENP1 catalytic domain, CyPet-SUMO1-YPet FRET cleavage | AID 624204 | Q9P0U3;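 active means inhibition at least 30% at 10 µM, raw YFP signal under a set limit, fluorescence ratio 0.5 to 1.5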
Target sequence (Q9P0U3 419-644 limits assumed): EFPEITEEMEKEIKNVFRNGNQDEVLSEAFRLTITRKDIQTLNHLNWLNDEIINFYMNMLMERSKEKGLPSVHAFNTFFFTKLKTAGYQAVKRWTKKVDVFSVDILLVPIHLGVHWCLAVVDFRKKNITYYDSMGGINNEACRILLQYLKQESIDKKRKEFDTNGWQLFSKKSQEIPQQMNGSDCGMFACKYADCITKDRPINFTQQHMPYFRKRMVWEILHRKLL
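system = hSENP1 catalytic domain, recombinant | reagent = SFCypet-SUMO1-SFYpet substrate at 25 nM | doses = one dose per compound, 10 µM, 0.5% DMSO | incubation = enzyme reaction for 50 min at room temperature, dark | measured by = FRET, CFP and YFP emission | controls = no-enzyme low, enzyme-DMSO high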
SENP8 block-1 – inhibitors of human SENP8 protease | inhibition, % at 20 µM | recombinant SENP8, Nedd8 substrate fluorescence | hit rate 0.64% among 360,000 | AID 602440; in the data active means inhibition mostly above about 40%, no sharp cut-off; inactive means mostly below about 27%
SENP7 block – blocks the human protease SENP7 | recombinant SENP7, Z-RLRGG-aminoluciferin luminescence, 40 min | inhibition, % at 5 µM | hit rate 1.5% among 330,000 | Q9BQF6;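 active means inhibition above about 50% at the single test dose, limit read from the data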
Target sequence (Q9BQF6 706-1050 limits assumed): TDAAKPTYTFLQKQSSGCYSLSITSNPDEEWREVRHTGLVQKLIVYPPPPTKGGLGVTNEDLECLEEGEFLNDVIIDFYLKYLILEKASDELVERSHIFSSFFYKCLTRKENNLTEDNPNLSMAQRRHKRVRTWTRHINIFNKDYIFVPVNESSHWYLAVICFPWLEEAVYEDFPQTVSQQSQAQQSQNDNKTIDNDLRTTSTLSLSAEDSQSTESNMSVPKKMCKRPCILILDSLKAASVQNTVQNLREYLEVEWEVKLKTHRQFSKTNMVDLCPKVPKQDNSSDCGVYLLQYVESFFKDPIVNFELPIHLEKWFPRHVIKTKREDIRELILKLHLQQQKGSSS
SENP8 block-2 – inhibitors of human SENP8 protease. hit rate 1.2% among 330,000. Q96LD8. purified SENP8, Z-RLRGG-aminoluciferin cleavage, luminescence. AID 2540. inhibition, % at 10 µM; in the data active means inhibition above about 50%
SENP6 inh – SENP6 protease inhibition | AID 2599 | Recombinant SENP6 catalytic domain, aminoluciferin luminescence | hit rate 1.8% among 330,000 | Q9GZR1 | inhibition, % at 10 µM;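 active means inhibition above about 50% at the single tested dose, limit read from the data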
SENP8 inh conf – SENP8 (human) inhibition, single concentration confirmation; shares compounds with SENP8 block-1; purified SENP8, Nedd8-AMC/pro-Nedd8 cleavage fluorescence, 30 min; inhibition, % at 25 µM; hit rate 15% among 1,400; AID 624319; in the data active means inhibition mostly above about 39%, no sharp cut-off; inactive means mostly below about 34%
Numbers stand for hits; – = inactive; · = no result shown. Only some compounds are listed: those with a hit (about 2.5% of all), similar ones and a draw of the others.

SMILES | SENP1 inh | SENP8 block-1 | SENP7 block | SENP8 block-2 | SENP6 inh | SENP8 inh conf
COc1ccccc1NS(=O)(=O)c1cc(NC(=O)c2cccc(S(=O)(=O)N(C)C)c2)ccc1N1CCOCC1 | – | 32 | – | – | – | –
O=C(/C=C/c1ccc([N+](=O)[O-])cc1)OCC(=O)N1c2ccccc2Sc2ccccc21 | – | – | – | – | – | ·
Cc1cc(=O)oc(C)c1C(=O)Nc1cccc2ccccc12 | – | 43 | – | – | – | –
Cc1nonc1OC(C)CNc1ccc([N+](=O)[O-])cc1 (centres undefined) | – | 46 | – | – | – | –
O=C(O)c1cc(NN=C2c3ccccc3-c3ccccc32)ccc1Cl | – | – | – | – | – | ·
CC1(C)[N+]([O-])=C2C(=[N+]([O-])C1(C)C)c1ccccc1/C2=N\O | – | 48 | – | – | – | –
O=[N+]([O-])c1ccc(N2CCN(S(=O)(=O)c3ccccc3)CC2)cc1NCc1cccnc1 | – | 50 | – | – | – | –
CCc1ccc(NC(=O)NCCN2CCc3ccccc3C2)cc1 | – | 44.6 | – | – | – | –
CCOC(=O)c1sc(=S)n(-c2cc(OC)ccc2OC)c1N | – | 40 | – | – | – | –
COc1ccc(C(=O)/C=C(\C)Nc2ccc(NC(C)=O)cc2)cc1 | – | – | – | – | – | ·
CC(C)NS(=O)(=O)c1ccc(CCC(=O)Nc2ccc3c(c2)OCO3)cc1 | – | – | – | – | – | ·
CCOC(=O)c1ccc(N2C(=O)Cc3ccccc3C2=O)cc1 | – | 63 | – | – | – | 27
CN1C(C(=O)c2ccccc2)=C(N)c2ccccc2S1(=O)=O | – | – | – | – | – | ·
COc1ccc([N+](=O)[O-])cc1NC(=O)C(C)N1CCN(C(=O)c2ccco2)CC1 (centres undefined) | – | 38 | – | – | – | –
Cc1[nH][nH]c(=O)c1C(c1ccc(-c2ccc(Cl)c(Cl)c2)o1)c1c(C)[nH][nH]c1=O | – | 74 | – | – | – | 63
O=c1cc(-c2ccccc2)oc2ccccc12 | – | 43.0 | – | – | – | –
Cc1ccc2c(c1)N(Cc1ccncc1)C(=O)C(C)O2 (centres undefined) | – | – | – | – | – | ·
O=C(Nn1nnnc1Nc1ccccc1)C12CC3CC(CC(C3)C1)C2 | – | – | – | – | – | ·
Cc1ccc(C(=O)OCC(=O)N2C(C)CCCC2C)cc1S(=O)(=O)N1CCOCC1 (centres undefined) | – | – | – | – | – | ·
Cc1ccc(-c2ccc(/C=N/NC(=S)Nc3ccccc3)o2)cc1[N+](=O)[O-] | – | – | – | – | – | ·
COc1cc(C)c(S(=O)(=O)NCc2cccs2)cc1C | – | 41 | – | – | – | –
CSc1ccc(OC2(C)CCN(Cc3ccc(C(C)C)cc3)C2)cc1 (centres undefined) | – | – | · | · | · | ·
O=C1CSC(c2c(F)cccc2Cl)N1c1cccc(F)c1 (centres undefined) | – | 44 | – | – | – | –
O=C(Nc1c(-c2ccccc2)[nH][nH]c1=O)c1cnccn1 | – | 40 | · | · | · | –
O=C(O)COc1ccccc1/C=N/NC(=O)CSc1nnc(SCc2cccc3ccccc23)s1 | – | – | – | – | – | ·
SMILES | SENP1 inh | SENP8 block-1 | SENP7 block | SENP8 block-2 | SENP6 inh | SENP8 inh conf
CCOc1ccc(OCCSc2nc3ccccc3o2)cc1 | – | 47 | – | – | – | –
CN(C)S(=O)(=O)c1ccc(NC(=O)/C=C/c2ccccc2Cl)cc1 | – | – | – | – | – | ·
CC(=O)OC1CCC2(C)C(=CCC3C2CCC2(C)C3CC3OC4(CCC(C)CN4)C(C)C32)C1 (centres undefined) | – | 51 | – | – | – | –
COc1ccc(C(=O)COc2ccc(C)cc2NC(C)=O)cc1 | – | 41 | – | – | – | –
Cc1ccc(-n2c(SCC(N)=O)nnc2-c2ccc(S(=O)(=O)N3CCCCC3)cc2)c(C)c1 | – | – | – | – | – | ·
COc1ccc(F)cc1-c1cc(NC(C)=O)c2ncc(-c3cccc(C(F)(F)F)c3)n2c1 | – | – | · | · | · | ·
Cc1ccc(OCCCC(=O)N(C)CC(=O)Nc2ccccc2Br)cc1 | – | 37 | – | – | – | –
C1CCN(c2nc3nonc3nc2N2CCCCC2)CC1 | – | – | – | – | – | ·
CCc1nnc(NC(=O)c2ccc3nc(CC)c(CC)nc3c2)s1 | – | – | – | – | – | ·
CC1(C)CC(=O)C2=C(C1)Nc1ccccc1NC2c1ccc(F)c(F)c1 (centres undefined) | – | – | – | – | – | ·
CCOC(=O)[C@]12CCCC=C1N(CCC1=CCCCC1)C(=O)[C@H](CC(=O)NCCCN1CCCC1=O)C2 | – | 42 | · | · | · | –
COc1ccc(S(=O)(=O)N2CCSC2c2ccc(OC)c(OC)c2)cc1 (centres undefined) | – | 50.2 | – | – | – | –
CCN(CC)S(=O)(=O)c1ccc2c(c1)nc(SCC(=O)NC1CC1)n2-c1ccccc1OC | – | 43 | – | – | – | –
O=c1cc(-c2ccc([N+](=O)[O-])cc2)c2cc3c(cc2[nH]1)OCCO3 | – | 42 | – | – | – | –
O=C(/C=C/NNC(=O)c1ccc(Cl)cc1)c1ccccc1 | – | 39 | – | – | – | –
CSCCC1NC(=O)N(C(C)C(=O)Nc2cc(Cl)cc(Cl)c2)C1=O (centres undefined) | – | – | – | – | – | ·
CCC(C)NCCOc1ccc(C)cc1[N+](=O)[O-] (centres undefined) | – | 40 | · | · | · | –
CCOC(=O)c1ccc(N2C(=O)CC(C(=O)OC)=C2C)cc1 | – | – | – | – | – | ·
CC(=O)c1cccc(NC(=O)C2CCCN2S(=O)(=O)c2cccs2)c1 (centres undefined) | – | 41 | · | · | · | –
Cc1ccc(S(=O)(=O)N2CCOCC2)cc1NC(=O)CSc1nnc(C2CC2)n1C1CC1 | – | – | – | – | – | ·
NNc1nnc2c3cc(F)ccc3n(Cc3ccccc3)c2n1 | – | 37 | – | – | – | –
Cc1ccc(NC(=O)CS(=O)CC(=O)NCCCc2ccccc2)cc1Cl (centres undefined) | – | 41 | – | – | – | –
COc1ccc(C2C(C(C)=O)=C(O)C(=O)N2C)c(OC)c1 (centres undefined) | – | 42.1 | – | – | – | –
CCNC(=O)O/N=C1\CCCCC1c1ccc([N+](=O)[O-])cc1[N+](=O)[O-] (centres undefined) | – | 41 | – | – | – | 48
CC(NC(=O)CN1C(=O)NC2(CCCC2)C1=O)c1ccc(Cl)cc1Cl (centres undefined) | – | – | – | – | – | ·
COc1cc(=O)n(C)c2ccccc12 | – | – | – | – | – | ·
CNc1cccccc1=S | – | 62 | – | – | – | –
COc1ccccc1OCCNC(=O)CN1C(=O)NC2(CCCC2)C1=O | – | – | – | – | – | ·
CC1(/[N+]([O-])=C/c2cccc(Cl)c2)CCCCC1=O (centres undefined) | – | – | – | – | – | ·
CC(C)(C)Nc1nc2cc([N+](=O)[O-])ccc2o1 | – | – | – | – | – | ·

High-throughput results (PubChem BioAssay)
